Results gathered from unrelated publications.
Lines come from different studies, so protocols differ.
ADRA1B: Alpha-1B adrenergic receptor (ADRA1B, Homo sapiens, UniProt P35368)
gag-pol integrase: Gag-Pol polyprotein, integrase (gag-pol, Human immunodeficiency virus 1, UniProt P12497)
PPARA: Peroxisome proliferator-activated receptor alpha (PPARA, Homo sapiens, UniProt Q07869)
Tumor necrosis factor receptor superfamily member 9: Tumor necrosis factor receptor superfamily member 9 (Homo sapiens, UniProt Q07011)

COCCCN1CCN(c2ccccc2OC)CC1
Ki (ADRA1B; ligand displacement, radioligand): 240 nM

O=C(O)[C@H](Cc1ccccc1)NC(=O)C1(c2ccccc2)CCN(Cc2ccccc2)CC1
IC50 (gag-pol integrase; enzyme activity, inhibitor, TR-FRET): 194000 nM

CC(C)Oc1cccnc1N(C)C1CCN(Cc2ccc(I)cc2)CC1
Ki (D(2) dopamine receptor (Drd2, Rattus norvegicus, UniProt P61169); ligand displacement, radioligand; cell membranes): 85 nM

O=S(=O)(O)C(F)(F)C(F)(F)C(F)(F)C(F)(F)C(F)(F)C(F)(F)F
EC50 (PPARA; reporter gene, agonist, luciferase): 61000 nM

CC(C)C[C@H](NC(=O)[C@H](Cc1ccccc1)NC(=O)[C@H](Cc1ccc(O)cc1)NC(=O)CNC(=O)[C@H](CCCCN)NC(=O)[C@H](CO)NC(=O)[C@H](CCC(N)=O)NC(=O)CNC(=O)[C@@H](NC(=O)[C@H](CO)NC(=O)[C@@H]1CCCN1C(=O)[C@H](CO)NC(=O)[C@H](CCC(N)=O)NC(=O)[C@H](Cc1ccc(O)cc1)NC(=O)[C@H](CCC(=O)O)NC(=O)[C@H](C)NC(=O)[C@H](CCCCN)NC(=O)[C@@H](N)Cc1ccccc1)C(C)C)C(=O)N[C@@H](Cc1ccccc1)C(=O)N[C@@H](CCCNC(=N)N)C(=O)N1CCC[C@H]1C(=O)N[C@@H](CCCNC(=N)N)C(=O)N[C@@H](CC(N)=O)C(N)=O
EC50 (Neuromedin-U receptor 2 (NMUR2, Homo sapiens, UniProt Q9GZQ4); inositol phosphate, agonist): 0.24 nM

CCCC[C@@H]1NC(=O)[C@H](Cc2ccc(O)cc2)NC(=O)[C@@H]2CCCN2C(=O)[C@H](CC(=O)O)NC(=O)[C@H](C)NC(=O)[C@H](Cc2ccccc2)NC(=O)[C@@H]2CSCCC(=O)N3CN(CN(C3)C(=O)CCSC[C@@H](C(=O)N[C@@H](C)C(N)=O)NC1=O)C(=O)CCSC[C@H](NC(C)=O)C(=O)N[C@@H](CC(C)(C)C)C(=O)N1CCC[C@H]1C(=O)N[C@@H](CCC(=O)O)C(=O)N[C@H](CCCCNC(=O)CCc1cn(CCOCCOCCOCCOCCOCCC(=O)N[C@H]3CSCCC(=O)N4CN5CN(C4)C(=O)CCSC[C@H](NC(=O)[C@@H](CCC(=O)O)NC(=O)[C@H](Cc4cccc6ccccc46)NC(=O)[C@@H]4CCCN4C3=O)C(=O)N[C@@H](CC(C)C)C(=O)N[C@@H](CCCCNC(=N)N)C(=O)N[C@@H](CC(=O)O)C(=O)N[C@@H](Cc3c[nH]c4ccccc34)C(=O)N[C@@H](CO)C(=O)N[C@@H]([C@@H](C)O)C(=O)N3CCC[C@H]3C(=O)N3C[C@H](O)C[C@H]3C(=O)N[C@@H](Cc3c[nH]c4ccccc34)C(=O)N[C@H](C(N)=O)CSCCC5=O)nn1)C(=O)N1CCC[C@H]1C(=O)N[C@@H](Cc1ccc(O)cc1)C(=O)N2
Kd (Tumor necrosis factor receptor superfamily member 9; binding, SPR): 8.4 nM

O=C(O)[C@H](Cc1ccc2ccccc2c1)NC(=O)C1(c2ccc3ccccc3c2)CCN(CCC(F)(F)F)CC1
IC50 (gag-pol integrase; enzyme activity, inhibitor, TR-FRET): 180000 nM

CCCC[C@@H]1NC(=O)[C@H](Cc2ccc(O)cc2)NC(=O)[C@@H]2CCCN2C(=O)[C@H](CC(=O)O)NC(=O)[C@H](C)NC(=O)[C@H](Cc2ccccc2)NC(=O)[C@@H]2CSCCC(=O)N3CN(CN(C3)C(=O)CCSC[C@@H](C(=O)N[C@@H](C)C(N)=O)NC1=O)C(=O)CCSC[C@H](NC(C)=O)C(=O)N[C@@H](CC(C)(C)C)C(=O)N1CCC[C@H]1C(=O)N[C@@H](CCC(=O)O)C(=O)N[C@H](CCCCNC(=O)CCc1cn(CCOCCOCCOCCOCCOCCC(=O)NCCCC[C@H]3NC(=O)[C@H](Cc4cccc5ccccc45)NC(=O)[C@@H]4CCCN4C(=O)[C@@H](NC(C)=O)CSCCC(=O)N4CN5CN(C4)C(=O)CCSC[C@H](NC3=O)C(=O)N[C@@H](CCSC)C(=O)N[C@@H](CCCCNC(=N)N)C(=O)N[C@@H](CCC(=O)O)C(=O)N[C@@H](Cc3c[nH]c4ccccc34)C(=O)N[C@@H](CO)C(=O)N[C@@H]([C@@H](C)O)C(=O)N3CCC[C@H]3C(=O)N3C[C@H](O)C[C@H]3C(=O)N[C@@H](Cc3c[nH]c4ccccc34)C(=O)N[C@H](C(N)=O)CSCCC5=O)nn1)C(=O)N1CCC[C@H]1C(=O)N[C@@H](Cc1ccc(O)cc1)C(=O)N2
Kd (Tumor necrosis factor receptor superfamily member 9; binding, SPR): 7.2 nM

CC[C@H](C)[C@H](NC(=O)[C@H](CCCNC(=N)N)NC(=O)[C@H](CC(C)C)NC(=O)[C@@H](N)Cc1ccccc1)C(=O)N[C@@H](CCCNC(=N)N)C(=O)N1CCC[C@H]1C(=O)N[C@@H](CCCCN)C(=O)O
Ki (ADRA1B; cell-free assay, radioligand): 6900 nM

c1ccc(-c2c[nH]c3ncnc(N4CCOCC4)c23)cc1
IC50 (Serine/threonine-protein kinase 4 (STK4, Homo sapiens, UniProt Q13043); enzyme activity, inhibitor, ADP detection): 35 nM

O=C(O)C(F)(F)C(F)(F)C(F)(F)C(F)(F)C(F)(F)C(F)(F)F
EC50 (PPARA; reporter gene, agonist, luciferase): 45000 nM

Cc1cc(SCc2sc(-c3ccc(C(F)(F)F)c(F)c3)nc2C)ccc1OCC(=O)O
EC50 (PPARA; reporter gene, agonist, luciferase): 1300 nM

[Cd+2]
Ki (Protein phosphatase 1A (PPM1A, Homo sapiens, UniProt P35813, D38V); enzyme activity, inhibitor, absorbance; pH 8): 470 nM

Cc1c(Cc2ccc(C(F)(F)F)nc2)c[nH]c1C(=O)NC(C)c1cnn(C)c1 (centres unmarked)
IC50 (Cytochrome P450 2D6 (CYP2D6, Homo sapiens, UniProt P10635); enzyme activity, inhibitor; human, liver microsomes): 12700 nM
